The nature of data set [1]: Cytotoxicity against human MT4 cells after 5 days by MTT assay. Format: cell-based. In a few lines: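 Mock-infected MT-4 cells received culture medium in place of virus, at 6×10^5 cells/mL, run in parallel triplicate wells with serial 5-fold compound dilutions. After 5 days, MTT reduction was read at 540 and 690 nm, using the median OD of three wells. CC50 is the concentration lowering OD540 of the mock-infected control by 50%.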

Data set [2] deals with Human immunodeficiency virus 1. The experiment in a line: Antiviral activity against HIV1 harboring reverse transcriptase K103N/Y181C mutant infected in human MT4 cells assessed as inhibition of virus-induced cytopathogenicity after 5 days by MTT assay. As to conditions: Human immunodeficiency virus 1, MT4, 120 h. Format: functional, organism-based. In a few lines:
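MT-4 cells (6×10^5 cells/mL after spinning at 220 g for 5 min) infected with 100-300 CCID50 of the double RT mutant strain derived from wild-type LAI. Serial 5-fold compound dilutions tested in triplicate alongside mock-infected wells. Viability read by MTT at 540 and 690 nm on day 5, using the median OD of three wells. IC50 is the concentration giving 50% protection from viral cytopathic effect.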

Data set [3] deals with Human immunodeficiency virus 1. The experiment in a line: Antiviral activity against wild type HIV1 3B infected in human MT4 cells assessed as inhibition of virus-induced cytopathogenicity after 5 days by MTT assay. Format: functional, organism-based. As to conditions: Human immunodeficiency virus 1, 3B, MT4, 120 h. A digest of the protocol: (§1)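 MT-4 cells in exponential growth were pelleted (5 min, 220 g) and resuspended at 6×10^5 cells/mL. They were infected at the start with 100-300 CCID50 of virus stock and exposed to serial 5-fold compound dilutions in triplicate wells. Viability was read by MTT at 540 and 690 nm after 5 days, using the median OD of three wells. EC50 is the concentration giving 50% protection from viral cytopathic effect.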

The subject of data set [4] is Human immunodeficiency virus 2. The data set is described as follows: Antiviral activity against HIV2 ROD infected in human MT4 cells assessed as inhibition of virus-induced cytopathogenicity after 5 days by MTT assay. The data set is classed as functional, organism-based. As to conditions: Human immunodeficiency virus 2, ISOLATE ROD, MT4, 120 h. In a few lines:
as §1

Data set [5] can be described thus: Selectivity index, ratio of CC50 for human MT4 cells to IC50 for wild type HIV1 3B. Format: functional.
The nature of data set [6]: Ratio of compound selectivity index to zidovudine selectivity index for human MT4 cells.
Data set [7] deals with Human immunodeficiency virus 1. The data set is described as follows: Ratio of zidovudine IC50 to compound IC50 for wild type HIV1 3B. Format: functional.

pIC50: −log10 of the molar value. Where only a bound is given, the exact number is not on record here.

`N#Cc1ccc(Nc2nccc(C(NN)c3ccc(C#N)cc3)n2)cc1` (stereo not given) came in with a CC50 at 120 h in data set [1] of 40.2 µM. Moreover, the pIC50 was 5.23 in data set [2], 6.63 in data set [3] and 5.53 in data set [4]. Further, the “Ratio CC50/IC50” value in data set [5] was 172.

In data set [1], `N#C/C=C/c1ccc(C(NN)c2ccnc(Nc3ccc(C#N)cc3)n2)cc1` (stereo not given) came in with a CC50 at 120 h of 186 µM. Moreover, the ratio of compound SI to zidovudine SI in data set [6] stood at 7. For the same compound, the pIC50 in data set [2] is 5.27; in data set [3], 8.76; in data set [4], 5.30. Moreover, in data set [7], the “Ratio IC50” value is reported as 4. In data set [5], the “Ratio CC50/IC50” value stood at 106367.

`CNC(c1ccc(C#N)cc1)c1ccnc(Nc2ccc(C#N)cc2)n1` (stereo not given): the midpoint of cytotoxicity in data set [1], the CC50 at 120 h, lay at 189 µM. Besides, the pIC50 was below 3.72 in data set [2], 4.82 in data set [3] and below 3.72 in data set [4]. For the same compound, the “Ratio CC50/IC50” value in data set [5] is listed as 12.

`CNC(c1ccc(/C=C/C#N)cc1)c1ccnc(Nc2ccc(C#N)cc2)n1` (stereo not given) displayed a CC50 at 120 h in data set [1] of 41.4 µM. The pIC50 was below 4.38 in data set [2], 6.97 in data set [3] and below 4.38 in data set [4]. For the same compound, the “Ratio CC50/IC50” value in data set [5] is recorded as 385.

Consider `CNC(c1ccnc(Nc2ccc(C#N)cc2)n1)c1ccccc1Cl` (stereo not given), for which it took 36.1 µM to reach half-maximal cytotoxicity in data set [1] (CC50 at 120 h). Further, the pIC50 in data set [2] was below 4.44; in data set [3] it was 7.20; in data set [4], below 5.22. For the same compound, the “Ratio CC50/IC50” value in data set [5] is reported as 571.

In data set [1], `CCNC(c1ccc(C#N)cc1)c1ccnc(Nc2ccc(C#N)cc2)n1` (stereo not given) had a CC50 at 120 h of 158 µM. For the same compound, the pIC50 in data set [2] was below 3.80; in data set [3], 4.68; in data set [4], below 3.80. The “Ratio CC50/IC50” value in data set [5] is on record as 7.

In data set [1], `CCNC(c1ccc(/C=C/C#N)cc1)c1ccnc(Nc2ccc(C#N)cc2)n1` (stereo not given) gave a CC50 at 120 h of 37.3 µM. The values for the pIC50 in data set [2], in data set [3] and in data set [4] were below 4.43, 6.72 and below 4.43, respectively. For the same compound, the “Ratio CC50/IC50” value in data set [5] was 194.

For the compound `CCNC(c1ccnc(Nc2ccc(C#N)cc2)n1)c1ccccc1Cl` (stereo not given), the CC50 at 120 h in data set [1] worked out at 39.4 µM. Besides, the pIC50 in data set [2] was below 4.40; in data set [3], 6.46; in data set [4] it was below 4.40. The “Ratio CC50/IC50” value in data set [5] turned out to be 113.

In the case of `CCCNC(c1ccc(C#N)cc1)c1ccnc(Nc2ccc(C#N)cc2)n1` (stereo not given), the midpoint of cytotoxicity in data set [1], the CC50 at 120 h, lay at 34.9 µM. Besides, the pIC50 in data set [2] was below 4.46; in data set [3] it was at most 5.02; in data set [4], below 4.46. The “Ratio CC50/IC50” value in data set [5] is “<=4”.

For `CCCNC(c1ccc(/C=C/C#N)cc1)c1ccnc(Nc2ccc(C#N)cc2)n1` (stereo not given), in data set [1], the CC50 at 120 h came out at 34 µM. For the same compound, the pIC50 in data set [2] was below 4.43; in data set [3], 6.97; in data set [4], below 4.43. The “Ratio CC50/IC50” value in data set [5] amounted to 319.

Compound `CCCNC(c1ccnc(Nc2ccc(C#N)cc2)n1)c1ccccc1Cl` (stereo not given) returned a CC50 at 120 h in data set [1] of 68.5 µM. Also, the pIC50 was below 4.16 in data set [2], 7.32 in data set [3] and below 4.16 in data set [4]. Also, in data set [5], the “Ratio CC50/IC50” value stood at 1422.

Consider `CC(C)NC(c1ccc(C#N)cc1)c1ccnc(Nc2ccc(C#N)cc2)n1` (stereo not given), for which the CC50 at 120 h in data set [1] stood at 69.2 µM. Moreover, the pIC50 in data set [2], in data set [3] and in data set [4] was below 4.16 throughout.

Compound `CC(C)NC(c1ccc(/C=C/C#N)cc1)c1ccnc(Nc2ccc(C#N)cc2)n1` (stereo not given) registered a CC50 at 120 h in data set [1] of 32.3 µM. Moreover, the values for the pIC50 in data set [2], in data set [3] and in data set [4] were below 4.49, 7.10 and below 4.49, respectively. In addition, the “Ratio CC50/IC50” value in data set [5] is listed as 405.

Compound `CC(C)NC(c1ccnc(Nc2ccc(C#N)cc2)n1)c1ccccc1Cl` (stereo not given) gave a CC50 at 120 h in data set [1] of 35.5 µM. Besides, the pIC50 in data set [2] was below 4.45; in data set [3], 7.40; in data set [4] it was below 4.45. For the same compound, the “Ratio CC50/IC50” value in data set [5] worked out at 879.

Regarding `CC(O)CNC(c1ccc(C#N)cc1)c1ccnc(Nc2ccc(C#N)cc2)n1` (stereo not given), the CC50 at 120 h in data set [1] was above 65 µM. Moreover, the pIC50 in data set [2] was below 4.19; in data set [3], 4.62; in data set [4], below 4.19. Further, in data set [5], the “Ratio CC50/IC50” value is above 3.

`CC(O)CNC(c1ccnc(Nc2ccc(C#N)cc2)n1)c1ccccc1Cl` (stereo not given) returned a CC50 at 120 h in data set [1] of 34.7 µM. Further, the pIC50 in data set [2] was below 4.46; in data set [3] it was 6.48; in data set [4] it was below 4.46. Besides, the “Ratio CC50/IC50” value in data set [5] is given as 105.

`N#Cc1ccc(Nc2nccc(C(NC3CC3)c3ccc(C#N)cc3)n2)cc1` (stereo not given) came in with a CC50 at 120 h in data set [1] of 34.7 µM. Moreover, the pIC50 in data set [2], in data set [3] and in data set [4] was below 4.46 each time. For the same compound, in data set [5], the “Ratio CC50/IC50” value is reported as below 1.

With `N#C/C=C/c1ccc(C(NC2CC2)c2ccnc(Nc3ccc(C#N)cc3)n2)cc1` (stereo not given), the CC50 at 120 h in data set [1] came to 56.1 µM. In addition, the pIC50 in data set [2] was below 4.25; in data set [3], 6.71; in data set [4] it was below 4.25. For the same compound, the “Ratio CC50/IC50” value in data set [5] came to 287.

Take `N#Cc1ccc(Nc2nccc(C(NC3CC3)c3ccccc3Cl)n2)cc1` (stereo not given): the CC50 at 120 h in data set [1] worked out at 37.9 µM. For the same compound, the pIC50 was below 4.42 in data set [2], 6.92 in data set [3] and below 4.42 in data set [4]. The “Ratio CC50/IC50” value in data set [5] was found to be 317.

`CC(C)Nc1cccnc1N1CCN(C(=O)c2cc3cc(NS(C)(=O)=O)ccc3[nH]2)CC1` [DELAVIRDINE]: half-maximal cytotoxicity in data set [1] (CC50 at 120 h) was put at 43.8 µM. In data set [3], the pIC50 is 6.09. In addition, the “Ratio CC50/IC50” value in data set [5] was above 54.

With `O=C1Nc2ccc(Cl)cc2[C@@](C#CC2CC2)(C(F)(F)F)O1` [EFAVIRENZ], the pIC50 in data set [2] is 6.80; in data set [3] it was 7.65. Moreover, in data set [5], the “Ratio CC50/IC50” value was above 280.

Regarding `Nc1ccn([C@@H]2CS[C@H](CO)O2)c(=O)n1` [LAMIVUDINE], the CC50 at 120 h in data set [1] is above 87.2 µM. The pIC50 was 5.41 in data set [3] and 4.81 in data set [4]. Moreover, in data set [5], the “Ratio CC50/IC50” value is recorded as above 22.

In turn, `Cc1ccnc2c1NC(=O)c1cccnc1N2C1CC1` [NEVIRAPINE] registered a CC50 at 120 h in data set [1] above 15 µM. For the same compound, the values for the pIC50 in data set [2] and in data set [3] were 6.05 and 7.00, respectively. For the same compound, in data set [5], the “Ratio CC50/IC50” value is given as above 148.

`Cc1cn([C@H]2C[C@H](N=[N+]=[N-])[C@@H](CO)O2)c(=O)[nH]c1=O` [ZIDOVUDINE] showed a CC50 at 120 h in data set [1] above 93.5 µM. In addition, the pIC50 was 8.11 in data set [2], 8.18 in data set [3] and 8.77 in data set [4]. Besides, in data set [5], the “Ratio CC50/IC50” value is listed as above 14124.

For the origin of these results see ChEMBL document CHEMBL3286160, “Design and synthesis of a new series of modified CH-diarylpyrimidines as drug-resistant HIV non-nucleoside reverse transcriptase inhibitors” (Eur J Med Chem, 2014).
